Compound activity as filed in PubChem BioAssay.
Most compounds without a hit are left out; they make up all but 7.2% or so of the library.
BAP1 block = blocks human BAP1 ubiquitin-AMC hydrolysis; recombinant BAP1, Ub-AMC hydrolysis fluorescence kinetic; stronger effect = lower value; calls only at 20 µM; hit rate 0.48% among 72,000; AID 436;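 active = activity remaining at or below 50% of control, provided the compound also passes the data quality filters; inactive = the rest, including low values that fail the filters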;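 also: 100% = DMSO wells rate and 0% = substrate alone blank rate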
M1 antag = M1 muscarinic receptor (rat) antagonism. P08482. CHO-M1 cells, Fluo-4 calcium, ACh EC80 antagonist mode; stronger effect = lower value. B-score at 10 µM. hit rate 3.4% among 64,000. AID 628;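 active = calcium fluorescence response, raw or row-and-column corrected B-score, differing from the plate sample mean either way at a set confidence level, mostly lower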
Target sequence (P08482 whole entry, looked up): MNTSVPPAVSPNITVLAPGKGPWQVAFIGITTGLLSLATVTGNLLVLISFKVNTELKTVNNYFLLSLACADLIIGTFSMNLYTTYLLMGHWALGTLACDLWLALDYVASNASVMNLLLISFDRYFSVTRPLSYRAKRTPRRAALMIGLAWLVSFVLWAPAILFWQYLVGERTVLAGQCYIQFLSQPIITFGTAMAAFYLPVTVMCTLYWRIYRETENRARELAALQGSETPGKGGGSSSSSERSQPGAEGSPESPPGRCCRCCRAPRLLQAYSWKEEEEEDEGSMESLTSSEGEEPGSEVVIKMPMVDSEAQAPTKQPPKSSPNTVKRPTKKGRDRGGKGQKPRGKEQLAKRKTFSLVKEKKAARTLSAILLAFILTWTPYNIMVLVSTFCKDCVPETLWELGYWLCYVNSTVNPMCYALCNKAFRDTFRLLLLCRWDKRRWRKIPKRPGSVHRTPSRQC
D1 mod = allosteric modulators of human D1 dopamine receptor; hit rate 5.9% among 58,000; HEK293 D1, CRE-luciferase, dopamine EC30 potentiation; actives deviate in either direction; B-score at 10 µM;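 active = luminescence count or its row- and column-corrected plate score outside the 99.7% band of the plate's sample wells, on either side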
hDAT+cocaine = human DAT dopamine uptake with cocaine, either direction | AID 449768 | B-score at 10 µM | hit rate 1.3% among 110,000 | LLC-PK1 hDAT cells, [14C]-dopamine uptake with cocaine IC80; actives deviate in either direction | Q01959;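 active = Z score or B-score, a plate-position-corrected score, falls beyond the plate's 99.7% confidence bounds, in either direction; inactive = both scores lie inside the 99.7% bounds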;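 also: scored against the spread of the other compound wells on the same plate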
M1 agonist = activates the M1 muscarinic receptor; CHO-M1 cells, Fluo-4 calcium fluorescence, agonist mode; stronger effect = higher value; B-score at 10 µM; hit rate 3% among 64,000; AID 626;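 active = fluorescence rise, raw or as B-score row- and column-corrected plate score, outside the 99.7% band of its plate's samples, either direction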
HEK293 NFkB inh = inhibitors of the PMA/ionomycin-induced NF-kB reporter in HEK293 cells | HEK-293 NF-kB luciferase reporter, luminescence | inhibition, % at 3 µM | hit rate 0.21% among 62,000;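 active = inhibition above the mean of all tested compounds plus 3 SD, cut at about 40% in these data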;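 also: 0% = stimulated DMSO wells and 100% = 10 µM reference inhibitor 5653914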
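Reagent: PMA plus ionomycin mix as NF-kB-activating stimulus. Assay system: NF-kB luciferase reporter HEK-293 cells. Technique: luminescence from luciferase substrate reagent. Incubation: 1 h compound pre-incubation, 16 h PMA/ionomycin at 37 °C. Benchmarks: DMSO only as uninhibited control, 10 µM reference inhibitor as full inhibition. Repeats: tested once.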
M1 antag confirm = M1 muscarinic receptor (rat) antagonism, confirmed; CHO-M1 cells, Fluo-4 calcium, ACh EC80 antagonism; stronger effect = lower value; AID 677; hit rate 43% among 1,700; shares compounds with M1 antag; calcium response (max-min fluorescence) at 10 µM;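 active = calcium response below the same-plate mean of wells given acetylcholine alone at its 80%-effect dose, minus 3 SD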;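 also: raw fluorescence intensity difference in arbitrary instrument units and not normalized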
mGluR4 antag = mGluR4 (human) activity, M1 antagonist secondary assay. fluorescence response (max-min) at 10 µM. CHO-mGluR4 calcium flux, Fluo-4 fluorescence, glutamate EC80; stronger effect = lower value. shares compounds with M1 antag. hit rate 0.9% among 1,700;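 active = fluorescence response below the plate's average for near-maximal glutamate wells, less 3 SD of those wells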;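 also: raw unnormalized fluorescence span taken in the window right after glutamate addition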
Starred values were filed as active, the others as inactive; i = inactive; x = no result shown.

SMILES	BAP1 block	M1 antag	D1 mod	hDAT+cocaine	M1 agonist	HEK293 NFkB inh	M1 antag confirm	mGluR4 antag
CCN(C1CCCCC1)S(=O)(=O)c1ccc(S(=O)(=O)N2CCN(CCC#N)CC2)cc1	i	-1.5*	-0.4	0.066	0.046	10	327*	206
CCc1ccc(CNc2ccc3c(c2)ncn3C)cc1	i	-2.7*	-1.1	-0.31	-0.29	-22	627	248
Cc1cccc(-n2c(N)cc(=O)nc2SCC(=O)NC2CCCCC2)c1	i	-0.031	-0.037	-0.17	0.66	17	x	x
Oc1oc(-c2ccccc2)nc1C=Nc1ccccc1	x	x	x	0.25	x	x	x	x
COc1ccc(NC(=O)C2CCCCN2N)cc1OC (centres undefined)	x	x	x	0.099	x	x	x	x
CN(C)c1ccc(-c2nn3c(-c4ccccc4Cl)nnc3s2)cc1	x	-5.9*	0.59	-0.084	-0.37	34	527	198
COc1ccc(S(=O)(=O)N2CCC(O)(c3ccc(Cl)cc3)CC2)cc1	i	-3.8*	-1.3	0.54	0.18	-3	379*	243
CC(C)c1nc2oc3c(=O)[nH]cnc3c2c2c1CCC2	i	0.32	2.5	1.9	-0.19	1	x	x
CN1CCc2c(sc3ncn4nc(-c5ccccc5O)nc4c23)C1	i	-3.7*	x	x	-0.13	x	353*	248
O=C(Nc1ccc(Cl)cn1)c1ccc(I)cc1	i	x	x	x	x	x	x	x
COCCNS(=O)(=O)c1ccc(SC)cc1	i	-3.2*	-0.48	-0.9	-0.2	15	610	267
CCOc1cccc(OCCCCN2CCCCC2)c1	i	-3.1*	-1.8	1.7	0.36	2	329*	214
COC(=O)CSC1=C(C#N)C(c2ccc(F)cc2)CC(=O)N1 (centres undefined)	i	-2.2*	-0.33	-0.052	-0.88	5	632	197
COc1cc(/C=N/n2nnnc2N)ccc1O	i	-0.74	x	0.004	-0.12	x	x	x
COc1ccc(OCC(=O)Nc2ccc(F)cc2)cc1	i	x	x	x	x	x	x	x
CC1(c2ccccc2)CC(C)(C)N(C(=O)CSC#N)c2ccccc21 (centres undefined)	i	x	x	x	x	x	x	x
CCn1c(SCC(N)=O)nnc1-c1cc2c(C)nn(-c3ccccc3)c2s1	i	-2.7*	1.7	2.5	0.75	16	489	160*
CCCCP(=O)(CCCC)c1ccccc1C(=O)O	i	-3.7*	-0.03	0.06	0.26	3	666	172
COc1ccc(N2CCN(S(=O)(=O)c3ccc(OC)cc3)CC2)cc1	i	x	x	0.94	x	21	x	x
Cc1ccc(-n2c(C)cc(C(=O)CSc3nnnn3C)c2C)cc1	i	-1.8*	x	0.99	-0.19	-32	574	222
CC12CCC(C(=O)N3CCCCC3)(OC1=O)C2(C)C (centres undefined)	i	x	x	x	x	x	x	x
Cc1ccc(NC(=O)c2c(-c3c(F)cccc3Cl)noc2C)cc1F	i	-14*	-0.17	0.22	0.26	13	638	251
CN(C)c1ccc(NC(=O)C2CC3CCCC(C2)C3=O)cc1 (centres undefined)	i	x	x	x	x	x	x	x
O=C1CC(c2ccco2)CC(O)=C1C=NCC1CCNCC1 (centres undefined)	i	-3.8*	1.3	0.68	-0.012	20	462*	226
CC(C)(C)C1CCc2c(sc(NC(=O)c3cc4n(n3)C(C(F)(F)F)CC(c3cccs3)N4)c2C#N)C1 (centres undefined)	i	x	x	x	x	x	x	x
SMILES	BAP1 block	M1 antag	D1 mod	hDAT+cocaine	M1 agonist	HEK293 NFkB inh	M1 antag confirm	mGluR4 antag
CCOC(=O)c1sc(NC(=O)CSc2nnc(-c3ccco3)n2CC)c(C(=O)OCC)c1C	x	-0.065	0.016	0.76	-0.51	-4	x	x
CCOC(=O)CSc1nnc(CNC(=O)c2ccc(S(=O)(=O)N3CCCC3)cc2)n1C	i	-1.2*	-0.0031	x	1.3	14	426	204
CSCCC(NS(=O)(=O)c1ccc(Cl)cc1)C(=O)OCC(=O)NC1CC1 (centres undefined)	x	x	x	-1.3	x	x	x	x
CCOC(=O)C(Cc1cc(C(C)=O)ccc1OCC)C(=O)OCC	i	0.29	0.46	1.1	0.91	5	x	x
CCC(C)N(C)Cc1cccc(C2(O)CCN(S(=O)(=O)c3ccc(F)cc3)CC2)c1 (centres undefined)	i	-2.1*	x	0.28	1.2	8	468*	229
COc1cc(NC(=O)c2cccs2)ccc1NC(=O)c1ccco1	x	-2.8*	-1.3	0.66	1.7	-1	628	272
Cc1ccc2oc(-c3ccc(NC(=O)c4ccccc4C)c(C)c3)nc2c1	i	x	x	x	x	x	x	x
COCCNC(=O)NC1(C(F)(F)F)Oc2ccc(Cl)cc2O1 (centres undefined)	x	0.2	0.11	-2.7	-0.13	10	x	x
COc1ccc(C2=NOC(C(=O)NCc3cccs3)C2)cc1OC (centres undefined)	x	x	x	0.16	x	x	x	x
CCCCOCC(O)CN1CCOCC1 (centres undefined)	i	x	x	x	x	x	x	x
Cn1c(=O)c2c(nc(SCCN3CCCCC3)n2Cc2ccccc2)n(C)c1=O	i	-4.7*	0.2	1.8	-1.1	9	246*	247
CCOC(=O)N1CCN(C(=O)c2ccc3c(=O)n(CCOC)c(=O)[nH]c3c2)CC1	x	-2.1*	-0.31	x	0.27	10	482	207
O=C(CSc1nc2scc(-c3ccco3)c2c(=O)n1-c1ccccc1)NCC1CCCO1 (centres undefined)	i	0.18	1.1	-0.083	-0.099	-2	x	x
O=C(Nc1ccc(S(=O)(=O)Nc2nccs2)cc1)C1CCCCC1	i	-13*	x	0.33	0.72	12	682	209
CCc1nnc(NCC(=O)N2CCc3ccccc32)s1	i	-4.8*	x	0.28	0.59	12	605	254
Cc1c(N=C/C=C/c2ccccc2)c(=O)n(-c2ccccc2)n1C	i	-11*	0.49	-0.45	0.019	11	24*	187
O=C(Nc1nc(-c2cccs2)cs1)c1cccc(S(=O)(=O)N2CCCCCC2)c1	x	-0.23	-0.065	-0.93	-0.046	9	x	x
Cc1c(CN2CCN(c3cccc(C(F)(F)F)c3)CC2)c(=O)n(-c2ccccc2)n1C	i	-4.4*	-2.7	-0.21	-2.1	17	458*	228
O=C(c1cccs1)N1CCN(C2CCN(Cc3ccccc3)CC2)CC1	i	-4.8*	0.14	1.7	-1.5	-1	443*	276
OCC1CCCN(Cc2ccc(-c3ccccc3)cc2)C1 (centres undefined)	i	-2.9*	-0.77	-0.86	-0.29	4	392*	263
O=C(OCCN1CCCC1)C1(c2ccccc2)CCCC1	i	-15*	-0.065	0.69	0.26	4	28*	166
